# From ChEMBL document CHEMBL1132185, “3-O-Desacyl monophosphoryl lipid A derivatives: synthesis and immunostimulant activities” (J Med Chem, 1999)
# Columns and labels:
# [1] = (§1) lethal toxicity produced when compound is administered along with […] (iv); assay type: organism-based; conditions: in vivo
# [2] = Ability to induce iNOS gene expression assessed in an in vitro system utilizing peritoneal exudate cells(PEC) from Propionibacterium acnes-primed mice; assay type: functional; conditions: Mus musculus; read-out: ED50 (the source's name)
# How it was run: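 ICR mice (female, 4-8 weeks) primed i.p. on day 0 with 1 mg heat-killed P. acnes in 0.2 mL saline; peritoneal exudate cells harvested day 4, adhered at 2 × 10^5 cells/well, nonadherent cells washed off. Test materials at various concentrations, in quadruplicate, in RPMI-1640 with 10% FCS for 24 h at 37 °C. Supernatant nitrite measured by Griess reaction; ED50 from nonlinear curve fit.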
# [3] = organism: Oryctolagus cuniculus; assay: Minimum pyrogenic dose(MPD) was determined; assay type: functional
# How it was run: (§2)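 USP three-rabbit pyrogen test in New Zealand white rabbits (female, 1.5–5.0 kg). Stocks were 100 µg/mL in 10% aq EtOH, diluted in D5W and given into the marginal ear vein at 3 mL/kg. Rectal temperature was taken every 30 min for 3 h and the maximum rise over baseline recorded per rabbit. MPD is the dose giving a three-rabbit total rise ≥1.2 °C.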
# [4] = system: Oryctolagus cuniculus; assay: Total temperature rise in three rabbits at a dose of 10 ug/kg; assay type: functional; how it was run: as §2
# [5] = as §1; assay type: organism-based, Homo sapiens; conditions: mouse, in vivo
# [6] = molecular target: Tumor necrosis factor (Homo sapiens) (UniProt P01375); assay: Relative ex vivo cytokine induction in human whole blood stimulated with 10 ug/mL (done by ELISA) for Tumor necrosis factor alpha; assay type: functional, tissue-based
# Sequence of Tumor necrosis factor (Homo sapiens) (P01375 whole entry): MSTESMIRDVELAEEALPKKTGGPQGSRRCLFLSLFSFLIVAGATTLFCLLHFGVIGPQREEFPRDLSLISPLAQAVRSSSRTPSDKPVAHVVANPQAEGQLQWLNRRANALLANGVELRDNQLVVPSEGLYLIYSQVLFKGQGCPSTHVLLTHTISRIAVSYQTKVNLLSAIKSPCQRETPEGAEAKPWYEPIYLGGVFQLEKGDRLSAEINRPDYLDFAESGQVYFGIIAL
# How it was run: (§3)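 Heparinized whole blood from one healthy human volunteer, 0.45 mL, was mixed with 0.05 mL PBS (pH 7.4) containing test compound. It was incubated 4 h at 37 °C with shaking, then diluted with 1.5 mL PBS and centrifuged. Supernatant TNF-α and IL-1β were quantified in duplicate by sandwich ELISA.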
# [7] = organism: Homo sapiens; assay: Relative ex vivo cytokine induction in human whole blood stimulated with 10 ug/mL (done by ELISA)for Interleukin (IL1-beta); assay type: functional; how it was run: as §3
# [8] = organism: Mus musculus; assay: Adjuvant activity was assessed by measuring tetanus toxoid-specific antibody responses in serum of mice immunised. (evaluated as IgG2a); assay type: functional
# How it was run: (§4)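 Mice immunised on day 0 and day 21 with tetanus toxoid (2 μg per 2 mL emulsion) plus test article in 2.5% oil-water emulsion (12% lecithin-squalene oil phase; 0.1% Tween 80-saline aqueous phase). Controls received toxoid in 2.5% oil-water vehicle. Sera were taken from the orbital plexus 14 days after the second injection, diluted 2-fold ×11 from 1:200 and tested individually by toxoid-coated ELISA. Values are test titer/vehicle control titer.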
# [9] = organism: Mus musculus; assay: Adjuvant activity was assessed by measuring tetanus toxoid-specific antibody responses in serum of mice immunised. (evaluated as IgG1); assay type: functional; how it was run: as §4
# [10] = organism: Mus musculus; assay: Adjuvant activity was assessed by measuring tetanus toxoid-specific antibody responses in serum of mice immunised. (evaluated as IgG2b); assay type: functional; how it was run: as §4
# [11] = organism: Mus musculus; assay: Adjuvant activity was assessed by measuring tetanus toxoid-specific antibody responses in serum of mice immunised. (evaluated as total Ig); assay type: functional; how it was run: as §4
smiles,measurement,setting,value
CCCCCCCCCCC[C@H](CC(=O)NC1C(O)OC(COC2OC(CO)C(OP(=O)(O)O)C(OC(=O)C[C@@H](CCCCCCCCCCC)OC(=O)CCCCCCC)C2NC(=O)C[C@@H](CCCCCCCCCCC)OC(=O)CCCCCCC)C(O)C1O)OC(=O)CCCCCCC.CCN(CC)CC (some centres undefined),LD50,[1],0.2 µg
same,EC50,[2],0.3 ng/mL
same,MPD,[3],<2.5 µg/kg
same,Fever response,[4],3.9 °C
CCCCCCCCCCC[C@H](CC(=O)NC1C(O)OC(COC2OC(CO)C(OP(=O)(O)O)C(OC(=O)C[C@@H](CCCCCCCCCCC)OC(=O)CCCCC)C2NC(=O)C[C@@H](CCCCCCCCCCC)OC(=O)CCCCC)C(O)C1O)OC(=O)CCCCC.CCN(CC)CC (some centres undefined),LD50,[1],4 µg
same,EC50,[2],> 10000 ng/mL
same,MPD,[3],10 µg/kg
same,Fever response,[4],1.7 °C
CCCCCCCCCCCC(=O)O[C@H](CCCCCCCCCCC)CC(=O)NC1C(O)OC(COC2OC(CO)C(OP(=O)(O)O)C(OC(=O)C[C@@H](CCCCCCCCCCC)OC(=O)CCCCCCCCCCC)C2NC(=O)C[C@@H](CCCCCCCCCCC)OC(=O)CCCCCCCCCCC)C(O)C1O.CCN(CC)CC (some centres undefined),LD50,[5],0.04 µg
same,Induction,[6],4.6
same,EC50,[2],1 ng/mL
same,MPD,[3],<2.5 µg/kg
same,Induction,[7],2.9
same,Fever response,[4],5.3 °C
CCCCCCCCCCC[C@H](CC(=O)NC1C(O)OC(COC2OC(CO)C(OP(=O)(O)O)C(OC(=O)C[C@@H](CCCCCCCCCCC)OC(=O)CCCCCCCCC)C2NC(=O)C[C@@H](CCCCCCCCCCC)OC(=O)CCCCCCCCC)C(O)C1O)OC(=O)CCCCCCCCC.CCN(CC)CC (some centres undefined),LD50,[5],0.02 µg
same,Induction,[6],3
same,EC50,[2],0.05 ng/mL
same,Adjuvant activity,[8],6
same,MPD,[3],<0.06 µg/kg
same,Adjuvant activity,[9],2.4
same,Adjuvant activity,[10],4.3
same,Adjuvant activity,[11],6.2
same,Induction,[7],7.3
same,Fever response,[4],4.1 °C
CCCCCCCCCCCCCCCC(=O)O[C@H](CCCCCCCCCCC)CC(=O)NC1C(O)OC(COC2OC(CO)C(OP(=O)(O)O)C(OC(=O)C[C@@H](CCCCCCCCCCC)OC(=O)CCCCCCCCCCCCC)C2NC(=O)C[C@@H](CCCCCCCCCCC)OC(=O)CCCCCCCCCCC)C(O)C1O.CCN(CC)CC (some centres undefined),LD50,[5],1 µg
same,Induction,[6],1.6
same,EC50,[2],10 ng/mL
same,MPD,[3],15 µg/kg
same,Induction,[7],1.4
same,Fever response,[4],0.6 °C
CCCCCCCCCCCCCC(=O)O[C@H](CCCCCCCCCCC)CC(=O)NC1C(O)OC(COC2OC(CO)C(OP(=O)(O)O)C(OC(=O)C[C@@H](CCCCCCCCCCC)OC(=O)CCCCCCCCCCCCC)C2NC(=O)C[C@@H](CCCCCCCCCCC)OC(=O)CCCCCCCCCCCCC)C(O)C1O.CCN(CC)CC (some centres undefined),LD50,[5],1 µg
same,Induction,[6],1.7
same,EC50,[2],5 ng/mL
same,Adjuvant activity,[8],14.6
same,MPD,[3],15 µg/kg
same,Adjuvant activity,[9],4.5
same,Adjuvant activity,[10],4.5
same,Adjuvant activity,[11],8.2
same,Induction,[7],3.4
same,Fever response,[4],0.3 °C
CCCCCCCCCCC[C@H](CC(=O)NC1C(O)OC(COC2OC(CO)C(OP(=O)(O)O)C(OC(=O)C[C@@H](CCCCCCCCCCC)OC(=O)CCC)C2NC(=O)C[C@@H](CCCCCCCCCCC)OC(=O)CCC)C(O)C1O)OC(=O)CCC.CCN(CC)CC (some centres undefined),LD50,[1],4.5 µg
same,EC50,[2],> 10000 ng/mL
same,MPD,[3],10 µg/kg
same,Fever response,[4],1.5 °C
